According to ChEMBL document CHEMBL1143617, “Potential antitumor agents. 37. Synthesis and antitumor activity of guanylhydrazones from imidazo[2,1-b]thiazoles and from the new heterocyclic system thiazolo[2',3':2,3]imidazo[4,5-c]quinoline” (2005):

What was measured:
[1] = tested on: Panel NCI-60 (60 carcinoma cell lines); experiment: Cytostatic effect against human cancer cell line; (Range=-4.01 to -5.65); assay type: functional; settings: read-out: Log TGI (converted)
Summary of the method: (§1)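 NCI 60 human tumour cell line panel, entered after a three-cell-line prescreen. Five concentrations at 10-fold dilutions: 10-4, 10-5, 10-6, 10^-7 and 10^-8 M. Results given as log values of growth inhibitory power (GI50) and cytostatic effect.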

[2] = tested on: Panel NCI-60 (60 carcinoma cell lines); experiment: Growth inhibitory power against human cancer cell line; (Range=-4.04 to -6.08); assay type: functional; summary of the method: as §1
[3] = tested on: Panel NCI-60 (60 carcinoma cell lines); experiment: Cytotoxic effect against human cancer cell line; (Range=-4.01 to -5.01); assay type: functional
Summary of the method: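 NCI 60-cell-line panel, tested at five 10-fold dilutions from 10^-4 M down to 10^-8 M. Results are expressed as log values of growth inhibitory power (GI50) and cytostatic effect.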

Rattus norvegicus [4] = species on record: Rattus norvegicus; experiment: Inhibitory effect on mitochondrial respiration in […]-uncoupled rat liver mitochondria; Activity measured as succinate-O2 activity adding succinate; assay type: functional
Summary of the method: (§2)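 Isolated coupled rat liver mitochondria; compound at 35 µM. Oxygen consumption was measured polarographically with a Clark electrode. Reactions were started with a saturating amount of substrate: glutamate/malate (NADH-O2), succinate (succinate-O2) or ascorbate/TMPD (Complex IV). The uncoupled rate was obtained by adding 2,4-dinitrophenol. The respiratory control index was also derived. Rates are in ngA oxygen/min/mg protein, mean of five and eight independent measures.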

Rattus norvegicus [5] = species on record: Rattus norvegicus; experiment: Inhibitory effect on mitochondrial respiration in […]-uncoupled rat liver mitochondria; Activity measured as NADH-O2 activity adding glutamate/malate; assay type: functional; summary of the method: as §2
Rattus norvegicus [6] = species on record: Rattus norvegicus; experiment: Compound was tested against rat liver mitochondria respiration; Activity as respiratory control index measured as succinate-O2 activity adding succinate; assay type: functional; summary of the method: as §2
Rattus norvegicus [7] = species on record: Rattus norvegicus; experiment: Compound was tested against rat liver mitochondria respiration; Activity as respiratory control index measured as NADH-O2 activity adding glutamate/malate; assay type: functional; summary of the method: as §2
Rattus norvegicus [8] = species on record: Rattus norvegicus; experiment: Inhibitory effect on mitochondrial respiration in […]-uncoupled rat liver mitochondria; Activity measured as TMPD test complex IV activity adding ascorbate; assay type: functional; summary of the method: as §2
Rattus norvegicus [9] = species on record: Rattus norvegicus; experiment: Compound was tested against rat liver mitochondria respiration; Activity as respiratory control index measured as TMPD test complex IV activity adding ascorbate; assay type: functional; summary of the method: as §2
K562 = experiment: Growth inhibitory power against human leukemia (K-562)cell line; assay type: functional; summary of the method: as §1
RXF 393 = experiment: Growth inhibitory power against human renal (RXF 393) cell line; assay type: functional; summary of the method: as §1
COLO 205 = experiment: Growth inhibitory power against human colon (COLO 205) cell line; assay type: functional; summary of the method: as §1
OVCAR-3 = experiment: Growth inhibitory power against human ovarian (OVCAR-3) cell line cell line; assay type: functional; summary of the method: as §1
Rattus norvegicus [10] = species on record: Rattus norvegicus; experiment: Inhibitory effect on mitochondrial respiration in coupled rat liver mitochondria at 35 uM concentration measured as succinate-O2 activity adding succinate; State 3
Rattus norvegicus [11] = species on record: Rattus norvegicus; experiment: Inhibitory effect on mitochondrial respiration in coupled rat liver mitochondria at 35 uM concentration measured as succinate-O2 activity adding succinate; State 4
Rattus norvegicus [12] = species on record: Rattus norvegicus; experiment: Inhibitory effect on mitochondrial respiration in coupled rat liver mitochondria at 35 uM concentration measured as NADH-O2 activity adding glutamate/malate; State 4
Rattus norvegicus [13] = species on record: Rattus norvegicus; experiment: Inhibitory effect on mitochondrial respiration in coupled rat liver mitochondria at 35 uM concentration measured as NADH-O2 activity adding glutamate/malate; State 3
Rattus norvegicus [14] = species on record: Rattus norvegicus; experiment: Inhibitory effect on mitochondrial respiration in coupled rat liver mitochondria at 35 uM concentration measured as TMPD test complex IV activity adding ascorbate; State 3
Rattus norvegicus [15] = species on record: Rattus norvegicus; experiment: Inhibitory effect on mitochondrial respiration in coupled rat liver mitochondria at 35 uM concentration measured as TMPD test complex IV activity adding ascorbate; State 4

SMILES | TGI [1] [µM] | GI50 [2] [µM] | LC50 (50% lethal concentration) [3] [µM] | other results
COc1cc(-c2nc3sccn3c2/C=N/N=C(N)N)c([N+](=O)[O-])cc1OC | < 2.24 | < 0.832 | < 9.77 | –
COc1cc([N+](=O)[O-])c(OC)cc1-c1nc2scc(C)n2c1/C=N/N=C(N)N | < 2.24 | < 0.832 | < 9.77 | –
COc1cc([N+](=O)[O-])c(OC)cc1-c1nc2sccn2c1/C=N/NC(=N)N | < 2.24 | < 0.832 | < 9.77 | –
N=C(N)N/N=C/c1c(-c2cc(O)ccc2O)nc2sccn12 | < 2.24 | < 0.832 | < 9.77 | –
COc1ccc(OC)c(-c2nc3sccn3c2/C=N/N=C(N)N)c1 | < 2.24 | < 0.832 | < 9.77 | –
COc1ccc(OC)c([N+](=O)[O-])c1-c1nc2n(c1/C=N/N=C(N)N)CCS2 | < 2.24 | < 0.832 | < 9.77 | –
COc1ccc(OC)c2c1ncc1c2nc2sccn21 | < 2.24 | < 0.832 | < 9.77 | –
N=C(N)/N=N/c1ccc(NNC(=N)N)c2ncc3c(nc4sccn43)c12 | < 2.24 | < 0.832 | < 9.77 | –
COc1cc([N+](=O)[O-])c(OC)cc1-c1nc2sc(Cl)cn2c1/C=N/N=C(N)N | – | – | – | Actvity (ngAoxigen/min/mg of RLM) (Rattus norvegicus [4]): 81.7; Actvity (ngAoxigen/min/mg of RLM) (Rattus norvegicus [5]): 74.2; Actvity (Rattus norvegicus [6]): 1.7; Actvity (Rattus norvegicus [7]): 2.3; Actvity (ngAoxigen/min/mg of RLM) (Rattus norvegicus [8]): 158; Actvity (Rattus norvegicus [9]): 1.5; GI50 (K562): 1.91 µM; GI50 (RXF 393): 1.45 µM; GI50 (COLO 205): 1.55 µM; GI50 (OVCAR-3): 0.589 µM; Actvity (ngAoxigen/min/mg of RLM) (Rattus norvegicus [10]): 54.9; Actvity (ngAoxigen/min/mg of RLM) (Rattus norvegicus [11]): 33.4; Actvity (ngAoxigen/min/mg of RLM) (Rattus norvegicus [12]): 23.1; Actvity (ngAoxigen/min/mg of RLM) (Rattus norvegicus [13]): 47.7; Actvity (ngAoxigen/min/mg of RLM) (Rattus norvegicus [14]): 142; Actvity (ngAoxigen/min/mg of RLM) (Rattus norvegicus [15]): 98
COc1ccc(OC)c([N+](=O)[O-])c1-c1nc2sc(C)c(C)n2c1/C=N/N=C(N)N | < 2.24 | < 0.832 | < 9.77 | –
N=C(N)N/N=C/c1c(-c2ccc(O)c(O)c2)nc2sccn12 | < 2.24 | < 0.832 | < 9.77 | –
CC(/C=N/NC(=N)N)=N/NC(=N)N | – | – | – | Actvity (ngAoxigen/min/mg of RLM) (Rattus norvegicus [4]): 169; Actvity (ngAoxigen/min/mg of RLM) (Rattus norvegicus [5]): 106; Actvity (Rattus norvegicus [6]): 3.7; Actvity (Rattus norvegicus [7]): 4.9; Actvity (ngAoxigen/min/mg of RLM) (Rattus norvegicus [8]): 156; Actvity (Rattus norvegicus [9]): 1.7; Actvity (ngAoxigen/min/mg of RLM) (Rattus norvegicus [10]): 141; Actvity (ngAoxigen/min/mg of RLM) (Rattus norvegicus [11]): 39.2; Actvity (ngAoxigen/min/mg of RLM) (Rattus norvegicus [12]): 17.9; Actvity (ngAoxigen/min/mg of RLM) (Rattus norvegicus [13]): 80; Actvity (ngAoxigen/min/mg of RLM) (Rattus norvegicus [14]): 128; Actvity (ngAoxigen/min/mg of RLM) (Rattus norvegicus [15]): 91.1
COc1ccc(OC)c([N+](=O)[O-])c1-c1nc2sc(C)cn2c1/C=N/N=C(N)N | < 2.24 | < 0.832 | < 9.77 | –
COc1ccc(OC)c([N+](=O)[O-])c1-c1nc2sc(Cl)cn2c1/C=N/N=C(N)N | < 2.24 | < 0.832 | < 9.77 | –
COc1cc([N+](=O)[O-])c(OC)cc1-c1nc2sc(C)cn2c1/C=N/N=C(N)N | < 2.24 | < 0.832 | < 9.77 | –
COc1cc([N+](=O)[O-])c(OC)cc1-c1nc2n(c1/C=N/N=C(N)N)CCS2 | < 2.24 | < 0.832 | < 9.77 | –
COc1ccc(-c2nc3sccn3c2/C=N/N=C(N)N)cc1OC | < 2.24 | < 0.832 | < 9.77 | –
COc1cc([N+](=O)[O-])c(OC)cc1-c1nc2sc(C)c(C)n2c1/C=N/N=C(N)N | < 2.24 | < 0.832 | < 9.77 | –
COc1cc2ncc3c(nc4sccn43)c2cc1OC | < 2.24 | < 0.832 | < 9.77 | –
COc1cc(OC)c([N+](=O)[O-])cc1-c1nc2sccn2c1/C=N/N=C(N)N | < 2.24 | < 0.832 | < 9.77 | –
COc1ccc(OC)c([N+](=O)[O-])c1-c1nc2scc(C)n2c1/C=N/N=C(N)N | < 2.24 | < 0.832 | < 9.77 | –
CCCc1cn2c(/C=N/N=C(N)N)c(-c3c(OC)ccc(OC)c3[N+](=O)[O-])nc2s1 | < 2.24 | < 0.832 | < 9.77 | –
O=C1C=CC(=O)c2c1ncc1c2nc2sccn21 | < 2.24 | < 0.832 | < 9.77 | –
COc1ccc(OC)c([N+](=O)[O-])c1-c1nc2sccn2c1/C=N/N=C(N)N | < 2.24 | < 0.832 | < 9.77 | –
